From ChEMBL document CHEMBL3232834, “Synthesis of novel building blocks of benzosuberone bearing coumarin moieties and their evaluation as potential anticancer agents” (Eur J Med Chem, 2014)

What was measured:
A549 = experiment: In vitro cytotoxicity against human A549 cells assessed as growth inhibition by MTT assay; type: functional, cell-based
Method in brief: (§1)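 Human tumour lines A549 (alveolar adenocarcinoma), HeLa (cervical), MDA-MB-231 and MCF7 (breast adenocarcinoma), plus normal embryonic kidney HEK293, all ATCC-sourced, grown in 96-well plates. Growth inhibition read as cell-mediated reduction of tetrazolium salt (MTT) to formazan, with doxorubicin as standard. IC50 (µM) calculated from absorbance dose-response curves.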

MDA-MB-231 = experiment: In vitro cytotoxicity against human MDA-MB-231 cells assessed as growth inhibition by MTT assay; type: functional, cell-based; method in brief: as §1
HEK293 = experiment: In vitro cytotoxicity against HEK293 cells assessed as growth inhibition by MTT assay; type: cell-based; conditions: Homo sapiens; method in brief: as §1
MCF7 = experiment: In vitro cytotoxicity against human MCF7 cells assessed as growth inhibition by MTT assay; type: functional, cell-based; method in brief: as §1
HeLa = experiment: In vitro cytotoxicity against human HeLa cells assessed as growth inhibition by MTT assay; type: functional, cell-based; method in brief: as §1

COc1cc2c(cc1OC)-c1c(c(=O)oc3ccccc13)CCC2
IC50 (A549): > 200 µM | IC50 (MDA-MB-231): 4.87 µM | IC50 (HEK293): > 200 µM | IC50 (MCF7): > 200 µM | IC50 (HeLa): 6.72 µM

O=c1oc2ccccc2c2c1CCCc1ccccc1-2
IC50 (A549): 3.35 µM | IC50 (MDA-MB-231): 16.8 µM | IC50 (HEK293): > 200 µM | IC50 (MCF7): 9.63 µM | IC50 (HeLa): 14.1 µM

Cc1cc2c(cc1C)-c1c(c(=O)oc3ccc(Cl)cc13)CCC2
IC50 (A549): 10.8 µM | IC50 (MDA-MB-231): 13.3 µM | IC50 (HEK293): > 200 µM | IC50 (MCF7): 15.8 µM | IC50 (HeLa): 12.7 µM

COc1cccc2c1C(=O)c1c(O)c3c(c(O)c1C2=O)C[C@@](O)(C(=O)CO)C[C@@H]3O[C@H]1C[C@H](N)[C@H](O)[C@H](C)O1 [DOXORUBICIN]
IC50 (HEK293): > 200 µM
